According to ChEMBL document CHEMBL4665627 (Eur J Med Chem, 2019):
≈ marks a conversion by molar mass, not a printed value. Calls of active or inactive are those of the source. The rule behind the calls is not given here.

How the values were obtained:
Escherichia coli [1] = test: Antibacterial activity against Escherichia coli ATCC 25922 assessed as inhibition of bacterial growth after 24 hrs by CLSI protocol based two fold serial dilution method; type: functional
Summary of the method: (§1)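 Two-fold serial broth dilution in 96-well plates following CLSI; MIC (mM) taken as the lowest concentration giving complete growth inhibition; MIC values from three independent experiments.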

Enterococcus faecalis = test: Antibacterial activity against Enterococcus faecalis assessed as inhibition of bacterial growth after 24 hrs by CLSI protocol based two fold serial dilution method; type: functional; summary of the method: as §1
Klebsiella pneumoniae [2] = test: Antibacterial activity against Klebsiella pneumoniae measured every 24 hrs after several passages by serial dilution method; type: functional, organism-based
Staphylococcus aureus [3] = test: Antibacterial activity against methicillin-resistant Staphylococcus aureus N315 assessed as inhibition of bacterial growth after 24 hrs by CLSI protocol based two fold serial dilution method; type: functional
Staphylococcus aureus [4] = test: Antibacterial activity against Staphylococcus aureus ATCC 25923 assessed as inhibition of bacterial growth after 24 hrs by CLSI protocol based two fold serial dilution method; type: functional; summary of the method: as §1
Acinetobacter baumannii = test: Antibacterial activity against Acinetobacter baumannii assessed as inhibition of bacterial growth after 24 hrs by CLSI protocol based two fold serial dilution method; type: functional; summary of the method: as §1
Staphylococcus aureus [5] = test: Antibacterial activity against Staphylococcus aureus assessed as inhibition of bacterial growth after 24 hrs by CLSI protocol based two fold serial dilution method; type: functional; summary of the method: as §1
Pseudomonas aeruginosa [6] = test: Antibacterial activity against Pseudomonas aeruginosa ATCC 27853 assessed as inhibition of bacterial growth after 24 hrs by CLSI protocol based two fold serial dilution method; type: functional; summary of the method: as §1
Staphylococcus aureus [7] = test: Antibacterial activity against Staphylococcus aureus ATCC 29213 assessed as inhibition of bacterial growth after 24 hrs by CLSI protocol based two fold serial dilution method; type: functional
Pseudomonas aeruginosa [8] = test: Antibacterial activity against Pseudomonas aeruginosa assessed as inhibition of bacterial growth after 24 hrs by CLSI protocol based two fold serial dilution method; type: functional; summary of the method: as §1
Klebsiella pneumoniae [9] = test: Antibacterial activity against Klebsiella pneumoniae assessed as inhibition of bacterial growth after 24 hrs by CLSI protocol based two fold serial dilution method; type: functional; summary of the method: as §1
Escherichia coli [10] = test: Antibacterial activity against Escherichia coli assessed as inhibition of bacterial growth after 24 hrs by CLSI protocol based two fold serial dilution method; type: functional; summary of the method: as §1
Aspergillus fumigatus = test: Antifungal activity against Aspergillus fumigatus assessed as inhibition of fungal growth after 24 hrs by CLSI protocol based two fold serial dilution method; type: functional; summary of the method: as §1
Candida parapsilosis = test: Antifungal activity against Candida parapsilosis ATCC 22019 assessed as inhibition of fungal growth after 24 hrs by CLSI protocol based two fold serial dilution method; type: functional; settings: Lodderomyces parapsilosis; summary of the method: as §1
Candida albicans [11] = test: Antifungal activity against Candida albicans ATCC 90023 assessed as inhibition of fungal growth after 24 hrs by CLSI protocol based two fold serial dilution method; type: functional; summary of the method: as §1
Saccharomyces cerevisiae = test: Inhibition of Saccharomyces cerevisiae CGMCC 2.145 chitin synthase at 300 ug/ml using GlcNAc and UDP-GlcNAc as substrate incubated for 60 mins by microplate reader analysis relative to control; settings: dose 300.0 µg/ml
Summary of the method: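 Chitin synthase inhibition ratio measured at 300 µg/mL test compound, relative to untreated control.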

Candida tropicalis = test: Antifungal activity against Candida tropicalis assessed as inhibition of fungal growth after 24 hrs by CLSI protocol based two fold serial dilution method; type: functional; summary of the method: as §1
Candida albicans [12] = test: Antifungal activity against Candida albicans assessed as inhibition of fungal growth after 24 hrs by CLSI protocol based two fold serial dilution method; type: functional; summary of the method: as §1
Staphylococcus aureus [13] = test: Antibacterial activity against methicillin-resistant Staphylococcus aureus assessed as bacterial growth inhibition in presence of 2-(4-(3-(2-aminothiazol-4-yl)-1-ethyl-6-fluoro-4-oxo-1,4-dihydroquinolin-7-yl)piperazin-1-yl)acetonitrile by CLSI protocol based two fold serial dilution method; type: functional
Summary of the method: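 Checkerboard-type pairing, with each agent tested alone and combined by CLSI two-fold serial dilution. MICs are from three independent experiments. FIC index = (MIC of A combined/MIC of A alone) + (MIC of B combined/MIC of B alone). An index ≤1 is read as synergistic and 1–2 as additive.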

Klebsiella pneumoniae [14] = test: Antibacterial activity against Klebsiella pneumoniae assessed as bacterial growth inhibition in presence of 2-(4-(3-(2-aminothiazol-4-yl)-1-ethyl-6-fluoro-4-oxo-1,4-dihydroquinolin-7-yl)piperazin-1-yl)acetonitrile by CLSI protocol based two fold serial dilution method; type: functional; summary of the method: as §1
Escherichia coli [15] = test: Antibacterial activity against Escherichia coli assessed as bacterial growth inhibition in presence of 2-(4-(3-(2-aminothiazol-4-yl)-1-ethyl-6-fluoro-4-oxo-1,4-dihydroquinolin-7-yl)piperazin-1-yl)acetonitrile by CLSI protocol based two fold serial dilution method; type: functional; summary of the method: as §1
Klebsiella pneumoniae [16] = test: Potentiation of 2-(4-(3-(2-aminothiazol-4-yl)-1-ethyl-6-fluoro-4-oxo-1,4-dihydroquinolin-7-yl)piperazin-1-yl)acetonitrile-induced antibacterial activity against Klebsiella pneumoniae assessed as fold reduction in 2-(4-(3-(2-aminothiazol-4-yl)-1-ethyl-6-fluoro-4-oxo-1,4-dihydroquinolin-7-yl)piperazin-1-yl)acetonitrile MIC by CLSI protocol based two fold serial dilution method; type: functional
Staphylococcus aureus [17] = test: Antibacterial activity against Staphylococcus aureus assessed as bacterial growth inhibition in presence of 2-(4-(3-(2-aminothiazol-4-yl)-1-ethyl-6-fluoro-4-oxo-1,4-dihydroquinolin-7-yl)piperazin-1-yl)acetonitrile by CLSI protocol based two fold serial dilution method; type: functional

SMILES	MIC (Escherichia coli [1]) [µM]	MIC (Enterococcus faecalis) [µM]	MIC (Staphylococcus aureus [3]) [µM]	MIC (Staphylococcus aureus [4]) [µM]	MIC (Acinetobacter baumannii) [µM]	MIC (Staphylococcus aureus [5]) [µM]	MIC (Pseudomonas aeruginosa [6]) [µM]	MIC (Staphylococcus aureus [7]) [µM]	MIC (Pseudomonas aeruginosa [8]) [µM]	MIC (Klebsiella pneumoniae [9]) [µM]	MIC (Escherichia coli [10]) [µM]	MIC (Aspergillus fumigatus) [µM]	MIC (Candida parapsilosis) [µM]	MIC (Candida albicans [11]) [µM]	inhibition (Saccharomyces cerevisiae) [%]	MIC (Candida tropicalis) [µM]	MIC (Candida albicans [12]) [µM]	other results
CCn1cc(C(=O)O)c(=O)c2cc(F)c(N3CCNCC3)cc21 [NORFLOXACIN]	25 (≈ 7.98 µg/mL)	13 (≈ 4.15 µg/mL)	25 (≈ 7.98 µg/mL)	3 (≈ 0.958 µg/mL)	25 (≈ 7.98 µg/mL)	2 (≈ 0.639 µg/mL)	2 (≈ 0.639 µg/mL)	6 (≈ 1.92 µg/mL)	6 (≈ 1.92 µg/mL)	13 (≈ 4.15 µg/mL)	50 (≈ 16 µg/mL)	–	–	–	–	–	–	Activity (Klebsiella pneumoniae [2]): inactive
CCn1cc(-c2csc(N)n2)c(=O)c2cc(F)c(N3CCN(CCO)CC3)cc21	153 (≈ 63.9 µg/mL)	38 (≈ 15.9 µg/mL)	153 (≈ 63.9 µg/mL)	77 (≈ 32.1 µg/mL)	153 (≈ 63.9 µg/mL)	153 (≈ 63.9 µg/mL)	38 (≈ 15.9 µg/mL)	153 (≈ 63.9 µg/mL)	77 (≈ 32.1 µg/mL)	19 (≈ 7.93 µg/mL)	153 (≈ 63.9 µg/mL)	153 (≈ 63.9 µg/mL)	77 (≈ 32.1 µg/mL)	153 (≈ 63.9 µg/mL)	48.3	153 (≈ 63.9 µg/mL)	153 (≈ 63.9 µg/mL)	–
CC(=O)OCC1=C(C(=O)O)N2C(=O)[C@@H](NC(=O)CS/C(=N/C(C)C)NC(C)C)[C@H]2SC1	–	–	4 (≈ 1.89 µg/mL)	–	–	34 (≈ 16.1 µg/mL)	–	–	–	4 (≈ 1.89 µg/mL)	17 (≈ 8.03 µg/mL)	–	–	–	–	–	–	MIC (Staphylococcus aureus [13]): 2 µM; MIC (Klebsiella pneumoniae [14]): 2 µM; MIC (Escherichia coli [15]): 8 µM; fold change (FC) (Klebsiella pneumoniae [16]): 5; MIC (Staphylococcus aureus [17]): 4 µM
CCN(CC)C(=O)CN1CCN(c2cc3c(cc2F)c(=O)c(-c2csc(N)n2)cn3CC)CC1	66 (≈ 32.1 µg/mL)	132 (≈ 64.2 µg/mL)	66 (≈ 32.1 µg/mL)	16 (≈ 7.79 µg/mL)	16 (≈ 7.79 µg/mL)	137 (≈ 66.7 µg/mL)	132 (≈ 64.2 µg/mL)	66 (≈ 32.1 µg/mL)	132 (≈ 64.2 µg/mL)	263 (≈ 128 µg/mL)	66 (≈ 32.1 µg/mL)	66 (≈ 32.1 µg/mL)	132 (≈ 64.2 µg/mL)	66 (≈ 32.1 µg/mL)	49.1	132 (≈ 64.2 µg/mL)	66 (≈ 32.1 µg/mL)	–
